Assay outcomes from PubChem BioAssay.
Shown are actives, neighbours in structure and some others; about 1.9% of the full set was active somewhere.
Tb hexokinase: Trypanosoma brucei hexokinase 1 inhibitors, primary screen, biochemical, G6PDH-coupled NADH absorbance, MLSCN library. recombinant TbHK1, G6PDH-coupled NADH A340. inhibition, % at 10 µM. 220,000 tested, 0.11% active. AID 1430, 2008;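 active means inhibition of 50% or more in the single-dose primary screen; inactive means inhibition below 50%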
Autophagy mod: autophagy modulators in MEF cells, primary screen, imaging, high-content, MEF GFP-LC3 | 190,000 tested, 0.98% active | calls only at 10 µM (by protocol) | MEF GFP-LC3 puncta imaging; test concentration mostly 10 µM;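 active means percentage of spot-positive cells more than 3 SD above its plate mean, without a fluorescence outlier flag or 80% toxicity; inconclusive means no clear call, values can overlap the other calls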
MT stabilizer: microtubule stabilizers in HeLa cells, primary screen, imaging, high-content imaging. % tubulin-high responders, % at 10 µM. 200,000 tested, 0.83% active. HeLa tubulin immunostaining HCS, 24 h; share of cells brighter than vehicle mean+2SD. AID 2205, 2009;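 active means plate Z-score above 3 for both tubulin-high and condensed-nucleus cell shares, with cell loss under 80%, at 10 µM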;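 further: anti alpha tubulin signal scored within the nucleus-defined area of each cell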
Ins promoter up: insulin promoter activators in MIN6 cells, imaging, high-content screening, mouse beta cells. 190,000 tested, 0.3% active. MIN6 insulin promoter-GFP reporter; stronger effect = higher value. AID 1625, 2009. z-score at 5 µM;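 active means z-score above 3 at 5 µM with at least 500 cells counted in the well; inconclusive means wells under 500 cells, flagged as cytotoxic or low count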
bCat nuc transl: modulators of beta-catenin nuclear translocation, primary screen, imaging, HeLa cells, immunofluorescence, high-content; 190,000 tested, 0.3% active; nuclear translocation activity, % at 5 µM;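 active means nuclear translocation activity above 50% at 5 µM, with a well cell count of 50 or more; inconclusive means wells under 50 cells across six images, flagged as toxic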;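 further: per-cell ratio of nuclear to cytoplasmic median beta-catenin stain intensity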
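Test system: human HeLa cells, endogenous beta-catenin. Times: 24 h compound exposure, 37°C. Measured by: beta-catenin immunofluorescence imaging with DAPI.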
Each line names hits and unclear results; the compound was inactive in the other large screens.

O=C(Cn1c(=O)oc2cccnc21)Nc1ccc(C(F)(F)F)cc1	none (no result: Autophagy mod, MT stabilizer)
O=c1[nH]cc([N+](=O)[O-])cc1Br	Autophagy mod active
CC(C)(CNS(=O)(=O)c1ccc(Cl)cc1)N1CCCCC1	Ins promoter up 3.6
COc1ccc(N2CCN(c3oc(COc4ccccc4)nc3C#N)CC2)cc1	none
COc1ccccc1NC(=O)/C=C/c1ccc2c(c1)OCO2	MT stabilizer 19
Cc1ccc(C(=O)Nc2ccc(C(=O)N/N=C/c3c[nH]c4ccccc34)cc2)cc1	none
Cc1ccc2c(c1)N(CC(=O)OCC(=O)NCc1ccccc1)C(=O)CO2	none
COc1ccc(-c2ccc(/C=N/NC(=O)c3cccnc3)o2)c([N+](=O)[O-])c1	Autophagy mod active
c1ccc(-n2cnnc2SCc2nc3ccccc3s2)cc1	Autophagy mod active
Cc1ccc(NC(=O)c2cc(N3C(=O)CCC3=O)ccc2N2CCOCC2)cc1	Autophagy mod active
COc1ccc(/C=N/NC(=O)c2cccnc2)cc1CN1CCOCC1	none (no result: Autophagy mod, MT stabilizer)
OC1(c2cn(Cc3ccccc3)nn2)CCCCC1	Ins promoter up 5.9
O=C(CCN1C(=O)C2C3C=CC(C3)C2C1=O)NCCc1ccccc1 (configuration not stated)	none
COc1ccc(NC(=S)N(CCCN2CCC(C)CC2)Cc2cccs2)cc1Cl	none
COc1ccc(/C=N/NC(=O)c2cccnc2)cc1CSc1nc2ccccc2s1	bCat nuc transl 153.0
O=C(Nc1nc2ccccc2s1)c1cc2c(s1)-c1ccccc1OC2	Autophagy mod active
CCOC(=O)Nc1ccc2c(c1)N(C(=O)C(C)N1CCCC1)c1ccccc1CC2 (configuration not stated)	none (no result: bCat nuc transl)
COc1ccc(-c2nc(C)c(C(C)=O)n2O)cc1	none
COc1ccc(S(=O)(=O)Nc2cc3c(C(C)=O)c(C)oc3c3ccccc23)cc1	Autophagy mod active (no result: Ins promoter up, bCat nuc transl)
O=C(c1cc(COc2ccc(F)cc2Cl)on1)N1CCCC(c2ccccc2)C1 (configuration not stated)	Autophagy mod active
O=C(Nc1ccc(-c2csc(-c3ccccc3)n2)cc1)c1ccccc1Cl	MT stabilizer 17
COc1ccc(C(=O)C(CN2CCOCC2)c2ccccc2)cc1 (configuration not stated)	none (no result: bCat nuc transl)
O=C(Cc1ccc(Cl)cc1)Nc1ccc(CN2CCCCC2)cc1	none (no result: Autophagy mod, MT stabilizer)
CCn1c(=O)cc(SCC(=O)NCc2ccc(C)o2)c2ccccc21	none (no result: bCat nuc transl)
O=C(O)CSCCC(=O)Nc1ccc(F)cc1	Autophagy mod active
COc1ccc(Cn2c(SCc3ccc(C)cc3)nc3cc(OC)c(OC)cc3c2=N)cc1Cl	none
Cc1cc(C)c2c(c1)-c1c(ssc1=S)C(C)(C)N2C(=O)CSc1nncn1C	MT stabilizer 18
Cc1c(C(=O)N/N=C/C(C)C)[nH]c2ccc([N+](=O)[O-])cc12	none
COC(=O)c1ccc(C2N=C(c3cccs3)CC(c3ccccc3O)N2)cc1 (configuration not stated)	none
CN(C)c1ccc(C=NCC2COc3ccccc3O2)cc1 (configuration not stated)	none
O=C(Nc1ccc(N2CCCCCC2)cc1)c1ccccc1Cl	MT stabilizer 11 (no result: Ins promoter up)
Nc1c2c(=O)oc(-c3ccccc3)cc2nn1-c1ccccc1	MT stabilizer 29 (no result: Ins promoter up, bCat nuc transl)
CCn1nc(C(=O)OCC(=O)NCC(C)C)c2ccccc2c1=O	Autophagy mod active
S=C(NCCCn1ccnc1)Nc1cccc(Cl)c1	none
Cc1cc(C)c(NC(=O)C2CCCN2CCOC(=O)c2ccccc2)c(C)c1 (configuration not stated)	none
CN(C1CCCC1)C1CCN(C(=S)Nc2cc(F)cc(F)c2)CC1	none
COc1ccc(/C=C2\CCCC3C2=NN(C(=O)CSc2n[nH]c(N)n2)C3c2ccc(OC)cc2)cc1 (configuration not stated)	none (no result: Ins promoter up)
CCOC(=O)c1sc(N)c(C(=O)OC)c1C	none
C=CCN1C(=O)/C(=C2/Sc3ccc(OC)cc3N2C)SC1=NCc1ccccc1	Autophagy mod active
C/C(=N\N1CCN(C)CC1)c1ccc(OC(F)F)cc1	Autophagy mod active
CC(C)(C)c1nc(SCC(=O)N2CCCC2)c2ccccc2n1	none
O=C(CCN1C(=O)c2ccc([N+](=O)[O-])cc2C1=O)Nc1nccs1	Autophagy mod active
CSc1sc(C(=O)NC(=O)NCc2ccncc2)c(C)c1-c1ccon1	none (no result: Autophagy mod, MT stabilizer)
COc1ccc(/C=N/NC(=O)c2cccnc2)cc1COc1ccc([N+](=O)[O-])c(C)c1	bCat nuc transl 82.2 (no result: Autophagy mod, MT stabilizer)
Cc1nn(-c2ccccn2)c2c1C(=O)C(Br)CC2 (configuration not stated)	none
Cc1ccc(Cn2c(=O)c3ccccc3n3nc(C)cc23)cc1	none
CC(=O)O[C@H]1C(=O)[C@@]2(C)[C@H]([C@H](OC(=O)c3ccccc3)[C@]3(O)C[C@H](OC(=O)[C@H](O)C(NC(=O)c4ccccc4)c4ccccc4)C(C)=C1C3(C)C)[C@]1(OC(C)=O)CO[C@@H]1C[C@@H]2O (some centres not stated)	Ins promoter up inconclusive, bCat nuc transl 69 (no result: Autophagy mod, MT stabilizer)
Cc1ccc(C(=O)N/N=C/c2ccc(-c3ccccc3[N+](=O)[O-])o2)cn1	none
CCOC(=O)c1sc(N)c(C(=O)Nc2ccccc2OC)c1C	MT stabilizer 22, bCat nuc transl 80
CC(C)(C)C(=O)/C(=C\c1ccc([N+](=O)[O-])cc1)n1cncn1	Autophagy mod active (no result: Ins promoter up)
Cc1ccc(-c2nn(-c3ccccc3)cc2NC(=O)CCl)cc1	none
Cc1cccc2cc(C#N)c(SCC(=O)Nc3ccccc3N3CCOCC3)nc12	none
O=C(CO/N=C/c1ccc(OC(F)F)cc1)NC1CCCCCC1	Autophagy mod active
COc1cc(CNCc2cccnc2)ccc1OCc1ccccc1	Autophagy mod active
CCCC(=O)c1c(C)c2ccccc2n1C	Ins promoter up 3
CC(=O)c1cc2c(cc1NS(=O)(=O)c1ccccc1C)OCO2	none
O=C(Nc1ccccc1F)c1ccc(OCc2ccccc2)cc1	Autophagy mod active
C=CCc1cccc2cc(C(=O)NNC(=O)CC#N)c(=O)oc12	none (no result: Autophagy mod, MT stabilizer)
C=CCN1C(=O)/C(=C2/Sc3ccc(OC)cc3N2C)SC1=Nc1ccccc1	none
COc1cccc(-n2c(SCc3cc(=O)oc4cc(O)c(O)cc34)nc3ccccc3c2=O)c1	none
O=C1C2C3C=CC(C3)C2C(=O)N1CCc1ccccc1 (configuration not stated)	Ins promoter up 3.3 (no result: bCat nuc transl)
Cc1ccc2oc(=O)n(CC(=O)OCCC(C)C)c2c1	none (no result: Autophagy mod, MT stabilizer)
CC1C2NC(=O)N(Cc3ccccc3)C1(C)Oc1ccccc12 (configuration not stated)	none
CCn1c2ccccc2c2cc(CNCc3ccc(OC)cc3OC)ccc21	Autophagy mod active
